From article PMC8366898 (European journal of medicinal chemistry, 2018)
Values after ≈ are worked out from the molar mass of the structure shown. “Also recorded” adds a separate entry of the source. Read-outs that look alike come from different tables or passages of the source.

Legend:
five bacterial pathogens = assay: Bacterial growth inhibition at single concentration, whole panel; assay type: cell-based; settings: 32 μg/mL, in words
S. aureus [1] = assay: Bacterial growth inhibition at single concentration; assay type: cell-based, Staphylococcus aureus; settings: 32 μg/mL (15–17 μM), OD600, 18 h; in words
A. baumannii [2] = assay: as above; assay type: cell-based, Acinetobacter baumannii; settings: 32 μg/mL (15–17 μM), OD600, 18 h
[3] = SPR binding of peptides on immobilized liposomes; settings: POPC lipid systems, 100 μM peptide
A. baumannii [4] = assay: MIC, whole cell growth inhibition dose response; assay type: cell-based, Acinetobacter baumannii; settings: polystyrene 96-well plate, n=2
E. coli = assay: MIC, whole cell growth inhibition dose response; assay type: cell-based, Escherichia coli; settings: n=2
S. aureus [5] = assay: MIC, whole cell growth inhibition dose response; assay type: cell-based, Staphylococcus aureus; settings: for MIC: Staphylococcus aureus, MRSA
K. pneumoniae = assay: MIC, whole cell growth inhibition dose response; assay type: cell-based, Klebsiella pneumoniae; settings: n=2
Liposome leakage = settings: 20 μM peptide, CF dequenching
Outline: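 Vesicles: 5 mg DOPC in chloroform, dried under N2, then freeze-dried 2 h to remove residual solvent. The lipid was redissolved in diethyl ether and hydrated in 10 mM HEPES, 100 mM KCl, pH 7.4, containing 50 mM carboxyfluorescein (quenching level). Peptide at 20 μM was mixed with vesicles for 3 min equilibration. Release was followed as the fluorescence dequenching rate.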

[6] = non-binding surface 96-well plate

For “Cbz-(AzPro-Pro)8-(N-Methyl AzPro) [Peptide 13]”, the “antibacterial activity (growth inhibition) over the bacterial panel” value (five bacterial pathogens) was “highest activity”.
In the case of H-(AzPro-Pro)4-O^tBu [Peptide 20], the “antibacterial activity (growth inhibition) over the bacterial panel” value (five bacterial pathogens) is reported as “largely abolishes all activity”.
For H-(AzPro-Pro)8-NHCH2CH2OH [Peptide 4], the “antibacterial activity (growth inhibition) over the bacterial panel” value (five bacterial pathogens) was “considerable loss of activity”.
In the case of Boc-(Pro-AzPro)8-H.HCl [Peptide 17], the “S. aureus growth inhibition” value (S. aureus [1]) is reported as “some activity” and the “A. baumannii growth inhibition” value (A. baumannii [2]) is reported as “some activity”.
With Cbz-(AzPro-Pro)8-OH [Peptide 14] the “antibacterial activity (growth inhibition) over the bacterial panel” value (five bacterial pathogens) was “considerable loss of activity; also recorded: largely abolishes all activity”.
With Cbz-(AzPro-Pro)16-O^tBu [Peptide 11] the “antibacterial activity (growth inhibition) over the bacterial panel” value (five bacterial pathogens) was “considerable loss of activity; also recorded: drastic loss in activity”.
For Cbz-(AzPro-Pro)4-OH [Peptide 19], the “antibacterial activity (growth inhibition) over the bacterial panel” value (five bacterial pathogens) was “little inhibition”.
In the case of Boc-(Pro-AzPro)4-H [Peptide 22], the “antibacterial activity (growth inhibition) over the bacterial panel” value (five bacterial pathogens) is reported as “little inhibition”.
In the case of “Formyl-(AzPro-Pro)7-NHCH2CH2OH [Peptide 5]”, the “antibacterial activity (growth inhibition) over the bacterial panel” value (five bacterial pathogens) is reported as “largely abolishes all activity”.
With Ac-(AzPro-Pro)8-NHCH2CH2OH [Peptide 2] the SPR binding response [3] was “showed some binding response” and the “antibacterial activity (growth inhibition) over the bacterial panel” value (five bacterial pathogens) was “considerable loss of activity”.
For Cbz-(AzPro-Pro)8-O^tBu [Peptide 8], the SPR binding response [3] was “showed some binding response” and the “antibacterial activity (growth inhibition) over the bacterial panel” value (five bacterial pathogens) was “highest activity”.
For Colistin, the “MIC A. baumannii Type PS plate” value (A. baumannii [4]) was 1 µg/mL, the “MIC E. coli FDA Control NBS plate” value (E. coli; [6]) was 0.016 µg/mL and the “MIC E. coli FDA Control PS plate” value (E. coli; polystyrene 96-well plate) was 0.125 µg/mL. For the same compound, the “MIC S. aureus MRSA NBS plate” value (S. aureus [5]; non-binding surface 96-well plate, n=2) was over 32 µg/mL, the “MIC S. aureus MRSA PS plate” value (S. aureus [5]; polystyrene 96-well plate, n=2) was over 32 µg/mL and the “MIC K. pneumoniae MDR NBS plate” value (K. pneumoniae; [6]) was 0.06 µg/mL. The “MIC K. pneumoniae MDR PS plate” value (K. pneumoniae; polystyrene 96-well plate) was 0.25 µg/mL.
With Boc-(Pro-AzPro)8-Cbz [Peptide 10] the SPR binding response [3] was “showed some binding response”.
For “Formyl-(AzPro-Pro)6-NHCH2CH2OH [Peptide 6]”, the “antibacterial activity (growth inhibition) over the bacterial panel” value (five bacterial pathogens) was “largely abolishes all activity”.
With Cbz-(AzPro-Pro)8-NHCH2CH2OH [Peptide 1] the DOPC liposome leakage (Liposome leakage) was 13%, the SPR binding response [3] was “showed some binding response” and the “antibacterial activity (growth inhibition) over the bacterial panel” value (five bacterial pathogens) was “highest activity”. For the same compound, the “A. baumannii growth inhibition” value (A. baumannii [2]) was 38%.
With `CN[C@H](CC(C)C)C(=O)N[C@H]1C(=O)N[C@@H](CC(N)=O)C(=O)N[C@H]2C(=O)N[C@H]3C(=O)N[C@H](C(=O)N[C@H](C(=O)O)c4cc(O)cc(O)c4-c4cc3ccc4O)[C@H](O)c3ccc(c(Cl)c3)Oc3cc2cc(c3O[C@@H]2O[C@H](CO)[C@@H](O)[C@H](O)[C@H]2O[C@H]2C[C@](C)(N)[C@H](O)[C@H](C)O2)Oc2ccc(cc2Cl)[C@H]1O` [Vancomycin] the MIC (S. aureus [5]; read-out: MIC S. aureus MRSA NBS plate) was 2 µg/mL (≈ 1.38 µM) and the MIC (S. aureus [5]; read-out: MIC S. aureus MRSA PS plate) was 2 µg/mL (≈ 1.38 µM).
In the case of HCl.H-(Pro-AzPro)4-Cbz [Peptide 23], the “antibacterial activity (growth inhibition) over the bacterial panel” value (five bacterial pathogens) is reported as “little inhibition”.
For Cbz-(AzPro-Pro)4-O^tBu [Peptide 18], the “antibacterial activity (growth inhibition) over the bacterial panel” value (five bacterial pathogens) was “little inhibition”.
For HCl. H-(Pro-AzPro)8-Cbz [Peptide 16], the “S. aureus growth inhibition” value (S. aureus [1]) was “some activity” and the “A. baumannii growth inhibition” value (A. baumannii [2]) was “some activity”.
For H-(Pro-AzPro)8-H [Peptide 9], the “antibacterial activity (growth inhibition) over the bacterial panel” value (five bacterial pathogens) was “highest activity”.
